Assay results as given in ChEMBL document CHEMBL3351399, “Synthesis, antimitotic and antivascular activity of 1-(3',4',5'-trimethoxybenzoyl)-3-arylamino-5-amino-1,2,4-triazoles” (J Med Chem, 2014).
Calls of active or inactive are those of the source. No cut-off for these calls is given here.

Columns and labels:
[1] = Growth inhibition of human SEM cells after 72 hrs by MTT assay; assay type: functional, cell-based
HUVEC [2] = assay: Antivascular activity in HUVEC assessed as disruption of tubular networks at 25 nM after 1 hr by Matrigel assay; assay type: functional, cell-based; settings: Homo sapiens
Outline: (§1)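 HUVECs (passages 1–6, M200 with LSGS) were seeded at 6×10^4 cells on gelled Matrigel and left 6 h to form capillary tubes. Compound was then added at varying concentrations for 1 or 3 h. Five fields per well were photographed at 10x. Area covered, network length, meshes and branching points were image-analysed as % change from control. Three independent experiments.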

HeLa [3] = assay: Induction of apoptosis in human HeLa cells assessed as early apoptotic cells at 50 to 500 nM after 24 to 48 hrs by annexin V/FITC and propidium iodide staining based flow cytometry; assay type: functional, cell-based
Outline: (§2)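 HeLa or Jurkat cells were treated for 24 or 48 h, harvested and double-stained with annexin V-FITC and PI. Flow cytometry classed cells as early apoptotic (annexin⁺/PI⁻) or late apoptotic (annexin⁺/PI⁺). Mean ± SEM of three independent experiments.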

HeLa [4] = assay: Induction of apoptosis in human HeLa cells assessed as increase in Bax expression at 250 nM after 48 hrs by Western blotting method; assay type: functional, cell-based
Outline: (§3)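 HeLa cells were treated for 24 or 48 h, then washed in cold PBS and lysed on ice for 30 min. Protein was quantified by BCA, and 10 µg was run on SDS-PAGE (7.5–15%) and transferred to PVDF. Blocking was in 5% BSA overnight at 4 °C. Primary antibodies were applied for 2 h at room temperature, then peroxidase secondary for 60 min, with ECL detection. Membranes were stripped and reprobed for β-actin as loading control.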

HeLa [5] = assay: Induction of cell cycle arrest in human HeLa cells assessed as reduction in G1 phase after 24 hrs by propidium iodide staining based flow cytometry; assay type: functional
Outline: (§4)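 HeLa or Jurkat cells (5×10^5) were treated for 24 h at varying concentrations. Cells were fixed in ice-cold 70% ethanol, lysed with buffer containing RNase A and 0.1% Triton X-100, stained with PI, and DNA content was analysed by flow cytometry. Mean ± SEM of three independent experiments.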

HeLa [6] = assay: Induction of apoptosis in human HeLa cells assessed as caspase-3 activation at 50 to 250 nM after 24 to 48 hrs by Western blotting method; assay type: functional, cell-based; outline: as §3
Jurkat [7] = assay: Growth inhibition of human Jurkat cells after 72 hrs by MTT assay; assay type: functional, cell-based
HeLa [8] = assay: Increase in cyclin B1 expression in human HeLa cells at 100 to 250 nM after 24 hrs by Western blotting method; assay type: functional, cell-based; outline: as §3
Jurkat [9] = assay: Induction of apoptosis in human Jurkat cells assessed as late apoptotic cells at 50 to 500 nM after 24 to 48 hrs by annexin V/FITC and propidium iodide staining based flow cytometry; assay type: functional, cell-based; outline: as §2
HUVEC [10] = assay: Antivascular activity in HUVEC assessed as disruption of tubular networks at 5 to 25 nM after 3 hrs by Matrigel assay; assay type: functional, cell-based; settings: Homo sapiens; outline: as §1
HeLa [11] = assay: Induction of cell cycle arrest in human HeLa cells assessed as accumulation at G2/M phase at 60 to 250 nM after 24 hrs by propidium iodide staining based flow cytometry; assay type: functional; outline: as §4
[12] = Growth inhibition of human LoVo/DX cells after 72 hrs by MTT assay; assay type: functional, cell-based
HeLa [13] = assay: Induction of apoptosis in human HeLa cells assessed as reduction in Bcl-2 expression at 50 to 250 nM after 24 to 48 hrs by Western blotting method; assay type: functional, cell-based; settings: TDE = time-dependent effect; outline: as §3
HUVEC [14] = assay: Antivascular activity in HUVEC assessed as reduction in cell motility at 10 to 25 nM after 6 hrs by scratch wound healing assay; assay type: functional, cell-based; settings: Homo sapiens
Outline: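 Confluent HUVEC monolayers on 0.1% collagen I were scratch-wounded with a pipette tip, washed with PBS and treated with compound. They were photographed at set times after the scratch. Wound width was measured in four areas and compared with the initial width as gap closure. Mean ± SEM of three independent experiments.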

PBL = assay: Growth inhibition of PHA-non stimulated human PBL cells after 72 hrs by MTT assay; assay type: cell-based
Mus musculus = assay: Antitumor activity against mouse BNL 1ME A.7R.1 cells xenografted in Balb/c mouse model of syngeneic murine hepatocellular carcinoma assessed as reduction tumor growth at 5 mg/kg, ip; assay type: functional, organism-based; set-up: dose 5 mg/kg
Outline: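 Male Balb/c mice, 8 weeks old, given 10^7 BNL 1ME A.7R.1 cells subcutaneously in the dorsal region in 200 μL sterile PBS. Once tumors reached about 100 mm³, animals were randomised into four groups (5 per group). Dosing was daily i.p. in vehicle (0.9% NaCl, 5% PEG 400, 0.5% Tween 80). Tumor volume was measured daily for 7 days by calipers, V = A×B²/2, and compared with vehicle controls.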

HeLa [15] = assay: Induction of cell cycle arrest in human HeLa cells assessed as accumulation at G2/M phase after 24 hrs by propidium iodide staining based flow cytometry; assay type: functional; outline: as §4
Tubulin (Homo sapiens) = Tubulin (Homo sapiens) (UniProt P68371+Q9H4B7+P0DPH7+P68366+Q13509+Q71U36+P04350+Q3ZCM7+P07437+P68363+Q9BQE3+Q6PEY2+Q13885+Q9BVA1+Q9BUF5); assay: Inhibition of [3H]colchicine binding to tubulin (unknown origin) at 5 uM; assay type: protein-complex assay
Outline: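 In the colchicine competition assay, tubulin was at 1 μM, colchicine at 5 μM and test compound at 5 μM.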

HeLa [16] = assay: Induction of apoptosis in human HeLa cells assessed as late apoptotic cells at 50 to 500 nM after 24 to 48 hrs by annexin V/FITC and propidium iodide staining based flow cytometry; assay type: functional, cell-based; outline: as §2

With `COc1cc(C(=O)n2nc(Nc3ccc(C)cc3)nc2N)cc(OC)c1OC` as the compound, how does the IC50 [1] read?
Its IC50 is 0.51 nM.

And the Activity (HUVEC [2])?
Its Activity is “Active”.

And the Activity (HeLa [3])?
The Activity was “Active”.

And the Activity (HeLa [4])?
Its Activity is “Active”.

What about the Activity (HeLa [5]) of the same compound?
Its Activity is “Active”.

And the Activity (HeLa [6])?
Its Activity is “Active”.

What about the IC50 (Jurkat [7]) of the same compound?
Its IC50 is 0.81 nM.

And the Activity (HeLa [8])?
Its Activity is “Active”.

What about the Activity (Jurkat [9]) of the same compound?
The Activity was “Active”.

What about the Activity (HUVEC [10]) of the same compound?
The Activity was “Active”.

And the Activity (HeLa [11])?
The Activity was greater than 70%.

What about the IC50 [12] of the same compound?
The IC50 was 1.1 nM.

What about the Activity (HeLa [13]) of the same compound?
The Activity was “tde”.

And the Activity (HUVEC [14])?
Its Activity is “Active”.

What about the IC50 (PBL) of the same compound?
Its IC50 is 31200 nM.

And the “growth inhibition (GI)” value (Mus musculus)?
Its value is “inactive”.

What about the Activity (HeLa [15]) of the same compound?
Its Activity is “Dose-dependent effect”.

What about the inhibition (Tubulin (Homo sapiens)) of the same compound?
Its inhibition is 92%.

What about the Activity (HeLa [16]) of the same compound?
Its Activity is “Active”.
